For 19 compounds, IC50 results are on record in ChEMBL document CHEMBL1773010, “Cytotoxic and apoptosis-inducing activities of limonoids from the seeds of Azadirachta indica (neem)” (J Nat Prod, 2011).

Some results are limits rather than exact numbers.

Common to all, as to assay type: functional, cell-based
The nature of experiment [1]: Cytotoxicity against human AZ-521 cells assessed as cell viability after 48 hrs by MTT assay. As to conditions: AZ-521, 48 h. The essentials: (§1)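 Cells seeded at 3 × 10^3 per well and exposed to compounds from 1 × 10^-4 to 1 × 10^-6 M for 48 h. MTT was then added for 3 h, formazan dissolved in 0.04 M HCl in 2-propanol, and absorbance read at 570 nm against 630 nm. IC50 is the concentration giving 50% growth inhibition, from triplicate assays.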
On the technique in general: Tetrazolium assays rely on reduction of a dye to a coloured formazan, in cell work by metabolically active cells.

The test system of the next experiment is A549. In words: Cytotoxicity against human A549 cells assessed as cell viability after 48 hrs by MTT assay. To be noted: A549, 48 h. Put shortly:
as §1

For another experiment, the system named is HL-60. In words: Cytotoxicity against human HL60 cells assessed as cell viability after 48 hrs by MTT assay. As to conditions: HL-60, 48 h. Put shortly: as §1
In a further experiment the test system is SK-BR-3. In words: Cytotoxicity against human SK-BR-3 cells assessed as cell viability after 48 hrs by MTT assay. As to conditions: SK-BR-3, 48 h. Put shortly: as §1
Experiment [2] can be described thus: Cytotoxicity against human CRL1579 cells assessed as cell viability after 48 hrs by MTT assay. The essentials:
as §1

Usually IC50 stands for the midpoint of a concentration-inhibition curve. Turning to `CC(=O)O[C@@H]1C[C@H]2C(C)(C)C(=O)C=C[C@]2(C)[C@H]2CC[C@]3(C)OC(=O)C=C3[C@@]21C`, the IC50 (in experiment [1]; in the experiment on A549; in the experiment with HL-60; in the experiment on SK-BR-3; in experiment [2]) was more than 20 µM in each case.

Turning to `COC(=O)C[C@H]1[C@]2(C)C3=C(C)[C@H](c4ccoc4)C[C@H]3O[C@@H]2[C@H](OC(C)=O)[C@@H]2[C@]1(C)C(=O)C=C[C@@]2(C)O`, the IC50 (in experiment [1]; in the experiment on A549; in the experiment with HL-60; with SK-BR-3; in experiment [2]) was more than 20 µM each time.

`CC(=O)O[C@@H]1C[C@H]2C(C)(C)C(=O)C=C[C@]2(C)[C@H]2CC[C@]3(C)C(=CC[C@H]3[C@H]3COC(=O)C3)[C@@]21C`: the IC50 (in experiment [1]; in the experiment with A549; in the experiment with HL-60; in the experiment on SK-BR-3; in experiment [2]) was more than 20 µM throughout.

Regarding `CCC(C)C(=O)O[C@H]1C[C@@H](OC(C)=O)[C@@]2(C(=O)OC)CO[C@H]3[C@@H](O)[C@@](C)([C@]45O[C@@]4(C)C4CC5O[C@@H]5C[C@@H](OC)C[C@]45O)[C@@H]4[C@@H](C(=O)OC)OC[C@@]14[C@@H]32` (some centres undefined), the IC50 (in experiment [1]; in the experiment with A549; in the experiment on HL-60; with SK-BR-3; in experiment [2]) was more than 20 µM throughout.

On to `CC(=O)O[C@@H]1C[C@H]2C(C)(C)C(=O)C=C[C@]2(C)[C@H]2CC[C@@]3(C)[C@H](c4ccoc4)OC(=O)[C@H]4O[C@]43[C@@]21C` [GEDUNIN], for which the IC50 is 16.9 µM in experiment [1]; more than 20 µM in the experiment on A549; 5.9 µM in the experiment with HL-60; 8.3 µM in the experiment with SK-BR-3; more than 20 µM in experiment [2].

Turning to `C/C=C(/C)C(=O)O[C@H]1C[C@@H](OC(C)=O)[C@@]2(C)CO[C@H]3[C@H]4O[C@@H]5CC(=O)C(C)=C5[C@@]4(C)[C@H](CC(=O)OC)[C@]1(C)[C@@H]32`, the IC50 (in experiment [1]; in the experiment on A549; in the experiment with HL-60; in the experiment with SK-BR-3; in experiment [2]) was more than 20 µM throughout.

In the case of `CC(=O)O[C@@H]1C[C@H]2C(C)(C)C(=O)C=C[C@]2(C)[C@H]2CC[C@]3(C)C(=CC(=O)[C@H]3c3ccoc3)[C@@]21C` [AZADIRADIONE], the IC50 was more than 20 µM in experiment [1]; more than 20 µM with A549; 14.7 µM in the experiment with HL-60; 15.9 µM in the experiment with SK-BR-3; more than 20 µM in experiment [2].

For the compound `CC(=O)O[C@@H]1C[C@H]2C(C)(C)C(=O)C=C[C@]2(C)[C@H]2CC[C@]3(C)C(=CC(=O)[C@@H]3c3ccoc3)[C@@]21C` [17-EPIAZADIRADIONE], the IC50 was more than 20 µM in experiment [1]; more than 20 µM in the experiment with A549; 12.6 µM with HL-60; more than 20 µM with SK-BR-3; more than 20 µM in experiment [2].

Turning to `CC1(C)C(=O)C=C[C@]2(C)[C@H]3CC[C@@]4(C)[C@H](c5ccoc5)OC(=O)[C@H]5O[C@]54[C@]3(C)[C@H](O)C[C@@H]12` [DEACETYLGEDUNIN], the IC50 was 16.9 µM in experiment [1]; more than 20 µM in the experiment with A549; more than 20 µM with HL-60; 12 µM with SK-BR-3; more than 20 µM in experiment [2].

On to `C/C=C(/C)C(=O)O[C@H]1C[C@@H](O)[C@@]2(C)CO[C@H]3[C@H]4O[C@@H]5C[C@@H](c6ccoc6)C(C)=C5[C@@]4(C)[C@H](CC(=O)OC)[C@]1(C)[C@@H]32`, for which the IC50 (in experiment [1]; with A549; in the experiment on HL-60; with SK-BR-3; in experiment [2]) was more than 20 µM throughout.

For the compound `CC(=O)O[C@@H]1C[C@H]2C(C)(C)C(=O)C=C[C@]2(C)[C@H]2CC[C@]3(C)C(=C(O)C(=O)[C@H]3c3ccoc3)[C@@]21C`, the IC50 (in experiment [1]; in the experiment with A549; in the experiment with HL-60; with SK-BR-3; in experiment [2]) was more than 20 µM each time.

Regarding `CC(=O)O[C@@H]1C[C@H]2C(C)(C)C(=O)C=C[C@]2(C)[C@H]2CC[C@@]3(C)OC(=O)C=C3[C@@]21C`, the IC50 (in experiment [1]; with A549; in the experiment with HL-60; in the experiment with SK-BR-3; in experiment [2]) was more than 20 µM each time.

For the compound `CC(=O)O[C@H]1C[C@@H](OC(C)=O)[C@@]2(C)CO[C@@H]3[C@@H](O)[C@@]4(C)C5=CC[C@@H](c6ccoc6)[C@]5(C)CC[C@@H]4[C@]1(C)[C@@H]32`, the IC50 in experiment [1] was 14.8 µM; with A549, more than 20 µM; with HL-60, 15.3 µM; in the experiment with SK-BR-3 it was more than 20 µM; in experiment [2], more than 20 µM.

On to `CC1(C)C(=O)C=C[C@]2(C)[C@H]3CC[C@]4(C)C(=CC(=O)O[C@@]4(O)c4ccoc4)[C@]3(C)[C@H](O)C[C@@H]12`, for which the IC50 (in experiment [1]; in the experiment on A549; in the experiment on HL-60; in the experiment with SK-BR-3; in experiment [2]) was more than 20 µM each time.

For the compound `CC=C(C)C(=O)O[C@H]1C[C@@H](OC(C)=O)[C@@]2(C(=O)OC)CO[C@H]3[C@H]4O[C@@H]5C6C[C@@H](O[C@@H]7OC=C[C@]67O)[C@]5(O)[C@@]4(C)[C@@H]4[C@@](OC)(C(=O)OC)OC[C@@]14[C@@H]32`, the IC50 (in experiment [1]; in the experiment on A549; in the experiment with HL-60; with SK-BR-3; in experiment [2]) was more than 20 µM throughout.

`CC1(C)C(=O)C=C[C@]2(C)[C@H]3CC[C@]4(C)C(=CC(=O)[C@H]4c4ccoc4)[C@]3(C)[C@H](OC(=O)c3ccccc3)C[C@@H]12`: the IC50 is more than 20 µM in experiment [1]; more than 20 µM in the experiment on A549; 5.3 µM in the experiment with HL-60; more than 20 µM with SK-BR-3; 4 µM in experiment [2].

For the compound `COC(=O)C[C@H]1[C@]2(C)C3=C(C)[C@H](c4ccoc4)C[C@H]3O[C@@H]2[C@H](O)[C@@H]2[C@]1(C)C(=O)C=C[C@@]2(C)C(=O)OC` [DEACETYLNIMBIN], the IC50 in experiment [1] was more than 20 µM; in the experiment on A549, more than 20 µM; in the experiment with HL-60 it was 11.6 µM; in the experiment with SK-BR-3, more than 20 µM; in experiment [2], more than 20 µM.

Consider `C/C=C(\C)C(=O)O[C@@H]1C[C@H](O)[C@]23CO[C@H](C(=O)OC)[C@H]2[C@](C)([C@]24O[C@@]2(C)[C@H]2C[C@@H]4O[C@@H]4OC=C[C@@]42O)[C@H](O)[C@@H]2OC[C@@]1(C(=O)OC)[C@H]23` [AZADIRACHTIN B], for which the IC50 (in experiment [1]; in the experiment on A549; in the experiment on HL-60; in the experiment with SK-BR-3; in experiment [2]) was more than 20 µM in each case.

For the compound `COC(=O)C[C@H]1[C@]2(C)C3=C(C)[C@H](c4ccoc4)C[C@H]3O[C@@H]2[C@H](OC(C)=O)[C@@H]2[C@]1(C)C(=O)C=C[C@@]2(C)C(=O)OC` [NIMBIN], the IC50 in experiment [1] was more than 20 µM; in the experiment on A549 it was more than 20 µM; with SK-BR-3 it was more than 20 µM; in experiment [2], 15.9 µM.
